≈ marks a conversion by molar mass, not a printed value.
Experiments:
Candida albicans [1] = assay: Antifungal activity against Candida albicans ATCC 10231 at 31.2 ug/ml after 24 hrs; format: functional; settings: ATCC 10231, 24 h
In short: (§1)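 C. albicans was grown in 96-well RPMI-1640 broth microdilution with compound wells diluted from DMSO stocks. Growth wells with matched DMSO and sterility wells were included. After 24 h at 30 °C in a moist, dark chamber, OD405 was read. % inhibition = 100 − (CTW − SCW)/(GCW − SCW) OD, done in duplicate.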

Saccharomyces cerevisiae = assay: Antifungal activity against Saccharomyces cerevisiae ATCC 9763 after 48 hrs by broth microdilution technique; format: functional; settings: ATCC 9763, 48 h
In short: (§2)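 Yeasts were tested by CLSI broth microdilution in RPMI-1640 buffered to pH 7.0 with MOPS, with compound from 250 down to 0.98 in DMSO stocks. Trays were held at 30 °C in a moist, dark chamber. MIC100, the lowest concentration giving total visual inhibition against the growth control, was read by eye at 48 h.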

Candida albicans [2] = assay: Antifungal activity against Candida albicans ATCC 10231 after 48 hrs by broth microdilution technique; format: functional; settings: ATCC 10231, 48 h; in short: as §2
Candida albicans [3] = assay: Antifungal activity against Candida albicans CCC 126 after 48 hrs by broth microdilution technique; format: functional; settings: CCC 126, 48 h
Cryptococcus neoformans [4] = assay: Antifungal activity against Cryptococcus neoformans IM 983040 after 48 hrs by broth microdilution technique; format: functional; settings: IM 983040, 48 h
In short: (§3)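 C. neoformans was tested by 96-well RPMI-1640 microdilution, with DMSO-matched growth and sterility control wells. Plates were incubated 48 h at 30 °C in a moist, dark chamber and read at OD405. % inhibition = 100 − (CTW − SCW)/(GCW − SCW), in duplicate. For the clinical isolates, MIC80 and MIC50 are the lowest concentrations giving 80% and 50% inhibition.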

Aspergillus flavus = assay: Antifungal activity against Aspergillus flavus ATCC 9170 after 48 hrs by broth microdilution technique; format: functional; settings: ATCC 9170, 48 h
In short: (§4)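 Moulds and dermatophytes were run by CLSI broth microdilution in MOPS-buffered RPMI-1640 at pH 7.0. Aspergillus was incubated at 30 °C and dermatophytes at 28–30 °C, in a moist, dark chamber. MIC100, the lowest concentration with no visible growth, was read visually at a time set by growth of the control fungus.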

Cryptococcus neoformans [5] = assay: Antifungal activity against Cryptococcus neoformans ATCC 32264 at 31.2 ug/ml after 48 hrs; format: functional; settings: ATCC 32264, 48 h; in short: as §3
Candida albicans [6] = assay: Antifungal activity against Candida albicans CCC 125 after 48 hrs by broth microdilution technique; format: functional; settings: CCC 125, 48 h
Cryptococcus neoformans [7] = assay: Antifungal activity against Cryptococcus neoformans IM 972724 after 48 hrs by broth microdilution technique; format: functional; settings: IM 972724, 48 h; in short: as §3
[8] = system: Trichophyton mentagrophytes; assay: Antifungal activity against Trichophyton mentagrophytes ATCC 9972 after 48 hrs by broth microdilution technique; format: functional; settings: ATCC 9972, 48 h; in short: as §4
Candida albicans [9] = assay: Antifungal activity against Candida albicans ATCC 10231 at 7.8 ug/ml after 24 hrs; format: functional; settings: ATCC 10231, 24 h; in short: as §1
Cryptococcus neoformans [10] = assay: Antifungal activity against Cryptococcus neoformans IM 00319 after 48 hrs by broth microdilution technique; format: functional; settings: IM 00319, 48 h; in short: as §3
Cryptococcus neoformans [11] = assay: Antifungal activity against Cryptococcus neoformans IM 042074 after 48 hrs by broth microdilution technique; format: functional; settings: IM 042074, 48 h; in short: as §3
Cryptococcus neoformans [12] = assay: Antifungal activity against Cryptococcus neoformans ATCC 32264 at 3.9 ug/ml after 48 hrs; format: functional; settings: ATCC 32264, 48 h; in short: as §3
Candida albicans [13] = assay: Antifungal activity against Candida albicans CCC 128 after 48 hrs by broth microdilution technique; format: functional; settings: CCC 128, 48 h
Candida albicans [14] = assay: Antifungal activity against Candida albicans CCC 127 after 48 hrs by broth microdilution technique; format: functional; settings: CCC 127, 48 h
Nannizzia gypsea = assay: Antifungal activity against Microsporum gypseum CCC 115 after 48 hrs by broth microdilution technique; format: functional; settings: CCC 115, 48 h; in short: as §4
Cryptococcus neoformans [15] = assay: Antifungal activity against Cryptococcus neoformans IM 983036 after 48 hrs by broth microdilution technique; format: functional; settings: IM 983036, 48 h; in short: as §3
Aspergillus niger = assay: Antifungal activity against Aspergillus niger ATCC 9029 after 48 hrs by broth microdilution technique; format: functional; settings: ATCC 9029, 48 h; in short: as §4
Candida albicans [16] = assay: Antifungal activity against Candida albicans CCC 130 after 48 hrs by broth microdilution technique; format: functional; settings: CCC 130, 48 h
Candida parapsilosis = assay: Antifungal activity against Candida parapsilosis CCC 124 after 48 hrs by broth microdilution technique; format: functional; settings: Lodderomyces parapsilosis, CCC 124, 48 h
Candida albicans [17] = assay: Antifungal activity against Candida albicans CCC 129 after 48 hrs by broth microdilution technique; format: functional; settings: CCC 129, 48 h
Cryptococcus neoformans [18] = assay: Antifungal activity against Cryptococcus neoformans ATCC 32264 after 48 hrs by broth microdilution technique; format: functional; settings: ATCC 32264, 48 h; in short: as §2
Nakaseomyces glabratus = assay: Antifungal activity against Candida glabrata CCC 115 after 48 hrs by broth microdilution technique; format: functional; settings: CCC 115, 48 h
Candida tropicalis = assay: Antifungal activity against Candida tropicalis CCC 131 after 48 hrs by broth microdilution technique; format: functional; settings: CCC 131, 48 h
Pichia kudriavzevii = assay: Antifungal activity against Candida krusei CCC 117 after 48 hrs by broth microdilution technique; format: functional; settings: CCC 117, 48 h
Candida albicans [19] = assay: Antifungal activity against Candida albicans CCC 130 after 24 hrs by broth microdilution technique; settings: CCC 130, 24 h
Cryptococcus neoformans [20] = assay: Antifungal activity against Cryptococcus neoformans IM 972751 after 48 hrs by broth microdilution technique; format: functional; settings: IM 972751, 48 h; in short: as §3
Cryptococcus neoformans [21] = assay: Antifungal activity against Cryptococcus neoformans ATCC 32264 at 15.6 ug/ml after 48 hrs; format: functional; settings: ATCC 32264, 48 h; in short: as §3
Aspergillus fumigatus = assay: Antifungal activity against Aspergillus fumigatus ATCC 26934 after 48 hrs by broth microdilution technique; format: functional; settings: ATCC 26934, 48 h; in short: as §4
Trichophyton rubrum = assay: Antifungal activity against Trichophyton rubrum CCC 113 after 48 hrs by broth microdilution technique; format: functional; settings: CCC 113, 48 h
Candida albicans [22] = assay: Antifungal activity against Candida albicans ATCC 10231 at 15.6 ug/ml after 24 hrs; format: functional; settings: ATCC 10231, 24 h; in short: as §1

MIC (Saccharomyces cerevisiae): 62 µg/mL (≈ 265 µM) | MIC (Candida albicans [2]): 62 µg/mL (≈ 265 µM) | MIC50 (Candida albicans [2]): 7.8 µg/mL (≈ 33.3 µM) | MIC80 (Candida albicans [2]): 15.6 µg/mL (≈ 66.6 µM) | MIC50 (Candida albicans [3]): 15.6 µg/mL (≈ 66.6 µM) | MIC80 (Candida albicans [3]): 31.2 µg/mL (≈ 133 µM) | MIC50 (Cryptococcus neoformans [4]): 3.9 µg/mL (≈ 16.6 µM) | MIC80 (Cryptococcus neoformans [4]): 7.8 µg/mL (≈ 33.3 µM) | MIC (Aspergillus flavus): 62 µg/mL (≈ 265 µM) | MIC50 (Candida albicans [6]): 62.5 µg/mL (≈ 267 µM) | MIC80 (Candida albicans [6]): 125 µg/mL (≈ 533 µM) | MIC50 (Cryptococcus neoformans [7]): 3.9 µg/mL (≈ 16.6 µM) | MIC80 (Cryptococcus neoformans [7]): 7.8 µg/mL (≈ 33.3 µM) | MIC [8]: 62 µg/mL (≈ 265 µM) | MIC50 (Cryptococcus neoformans [10]): 7.8 µg/mL (≈ 33.3 µM) | MIC80 (Cryptococcus neoformans [10]): 15.6 µg/mL (≈ 66.6 µM) | MIC50 (Cryptococcus neoformans [11]): 3.9 µg/mL (≈ 16.6 µM) | MIC80 (Cryptococcus neoformans [11]): 7.8 µg/mL (≈ 33.3 µM) | MIC50 (Candida albicans [13]): 31.2 µg/mL (≈ 133 µM) | MIC80 (Candida albicans [13]): 62.5 µg/mL (≈ 267 µM) | MIC50 (Candida albicans [14]): 62.5 µg/mL (≈ 267 µM) | MIC80 (Candida albicans [14]): 62.5 µg/mL (≈ 267 µM) | MIC (Nannizzia gypsea): 62 µg/mL (≈ 265 µM) | MIC50 (Cryptococcus neoformans [15]): 3.9 µg/mL (≈ 16.6 µM) | MIC80 (Cryptococcus neoformans [15]): 7.8 µg/mL (≈ 33.3 µM) | MIC (Aspergillus niger): 250 µg/mL (≈ 1070 µM) | MIC80 (Candida albicans [16]): 62.5 µg/mL (≈ 267 µM) | MIC50 (Candida parapsilosis): 15.6 µg/mL (≈ 66.6 µM) | MIC80 (Candida parapsilosis): 31.2 µg/mL (≈ 133 µM) | MIC50 (Candida albicans [17]): 31.2 µg/mL (≈ 133 µM) | MIC80 (Candida albicans [17]): 62.5 µg/mL (≈ 267 µM) | MIC (Cryptococcus neoformans [18]): 31 µg/mL (≈ 132 µM) | MIC50 (Cryptococcus neoformans [18]): 3.9 µg/mL (≈ 16.6 µM) | MIC80 (Cryptococcus neoformans [18]): 15.6 µg/mL (≈ 66.6 µM) | MIC50 (Nakaseomyces glabratus): 62.5 µg/mL (≈ 267 µM) | MIC80 (Nakaseomyces glabratus): 62.5 µg/mL (≈ 267 µM) | MIC50 (Candida tropicalis): 15.6 µg/mL (≈ 66.6 µM) | MIC80 (Candida tropicalis): 31.2 µg/mL (≈ 133 µM) | MIC50 (Pichia kudriavzevii): 31.2 µg/mL (≈ 133 µM) | MIC80 (Pichia kudriavzevii): 62.5 µg/mL (≈ 267 µM) | MIC50 (Candida albicans [19]): 31.2 µg/mL (≈ 133 µM) | MIC50 (Cryptococcus neoformans [20]): 3.9 µg/mL (≈ 16.6 µM) | MIC80 (Cryptococcus neoformans [20]): 15.6 µg/mL (≈ 66.6 µM) | MIC (Aspergillus fumigatus): 62 µg/mL (≈ 265 µM) | MIC (Trichophyton rubrum): 62 µg/mL (≈ 265 µM)
Structure (SMILES): CCc1ccc2nc(-c3ccccn3)ccc2c1
inhibition at 31.2 µg/mL (Candida albicans [1]): 80% | MFC (Saccharomyces cerevisiae): 250 µg/mL (≈ 1070 µM) | MFC (Candida albicans [2]): 250 µg/mL (≈ 1070 µM) | MFC (Aspergillus flavus): 125 µg/mL (≈ 533 µM) | inhibition at 31.2 µg/mL (Cryptococcus neoformans [5]): 80% | MFC [8]: 62 µg/mL (≈ 265 µM) | inhibition at 7.8 µg/mL (Candida albicans [9]): 50% | inhibition at 3.9 µg/mL (Cryptococcus neoformans [12]): 50% | MFC (Nannizzia gypsea): 62 µg/mL (≈ 265 µM) | MFC (Aspergillus niger): > 250 µg/mL | MFC (Cryptococcus neoformans [18]): 125 µg/mL (≈ 533 µM) | inhibition at 15.6 µg/mL (Cryptococcus neoformans [21]): 80% | MFC (Aspergillus fumigatus): 125 µg/mL (≈ 533 µM) | MFC (Trichophyton rubrum): 62 µg/mL (≈ 265 µM) | inhibition at 15.6 µg/mL (Candida albicans [22]): 80%

Source: ChEMBL document CHEMBL2157922, “Synthesis and antifungal activity of diverse C-2 pyridinyl and pyridinylvinyl substituted quinolines” (2012)
